ChEMBL document CHEMBL2177095, “Discovery of selective and potent inhibitors of gram-positive bacterial thymidylate kinase (TMK)” (J Med Chem, 2012)
Converted amounts (≈) assume the structure as drawn.

Assays:
[1] = Inhibition of Staphylococcus aureus thymidylate kinase assessed as effect on conversion of dTDP to dTMP by luciferin/luciferase reporter gene based assay
[2] = Inhibition of Streptococcus pneumoniae thymidylate kinase assessed as effect on conversion of dTDP to dTMP by luciferin/luciferase reporter gene based assay
Candida albicans = assay: Toxicity against Candida albicans; assay type: organism-based
[3] = Toxicity against human A549 cells; assay type: cell-based; settings: read-out: MIC
Staphylococcus aureus [4] = assay: Antimicrobial activity against methicillin and quinolone-resistant Staphylococcus aureus by broth microdilution method; assay type: functional
Outline: (§1)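 MICs were determined against bacterial strains from the AstraZeneca collection. For S. aureus, MSQS means methicillin- and quinolone-sensitive, and MRQR means methicillin- and quinolone-resistant.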

Thymidylate kinase = biological target: T1, Thymidylate kinase (Homo sapiens, UniProt P23919); assay: Inhibition of human thymidylate kinase assessed as effect on ATP production by Escherichia coli DdlA and Malachite green reagent based assay
T1 sequence (P23919 whole entry): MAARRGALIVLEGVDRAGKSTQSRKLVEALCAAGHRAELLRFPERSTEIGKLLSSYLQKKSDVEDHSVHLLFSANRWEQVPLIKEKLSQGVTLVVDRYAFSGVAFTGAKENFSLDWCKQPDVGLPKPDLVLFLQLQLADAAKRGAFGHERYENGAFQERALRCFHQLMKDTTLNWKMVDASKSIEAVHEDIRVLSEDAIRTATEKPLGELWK

Staphylococcus aureus [5] = assay: Antimicrobial activity against methicillin and quinolone-sensitive Staphylococcus aureus by broth microdilution method; assay type: functional; outline: as §1
Streptococcus pneumoniae = assay: Antimicrobial activity against Streptococcus pneumoniae by broth microdilution method; assay type: functional
Outline: (§2)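 Test organisms were strains from the AstraZeneca collection.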

[6] = Partition coefficient, log D of the compound at pH 7.4 by shake flask method; settings: octanol/water
[7] = Toxicity in Staphylococcus aureus infected mouse thigh infection model assessed as incidence of adverse events; assay type: organism-based, Thigh muscle; settings: in vivo
Staphylococcus aureus [8] = assay: Antimicrobial activity against Staphylococcus aureus infected in mouse thigh infection model assessed as compound dose causing microbial infection stasis administered as single dose; assay type: functional, Thigh muscle
Enterococcus faecalis = assay: Antimicrobial activity against vancomycin-resistant Enterococcus faecalis by broth microdilution method; assay type: functional; outline: as §1
Enterococcus faecium = assay: Antimicrobial activity against linezolid-resistant Enterococcus faecium by broth microdilution method; assay type: functional; outline: as §1
[9] = test system: Staphylococcus epidermidis; assay: Antimicrobial activity against Staphylococcus epidermidis by broth microdilution method; assay type: functional; outline: as §2
Streptococcus pyogenes = assay: Antimicrobial activity against Streptococcus pyogenes by broth microdilution method; assay type: functional; outline: as §2

Row | Structure (SMILES) | IC50 [1] [nM] | IC50 [2] [nM] | MIC (Candida albicans) [µg/mL] | MCC [3] [µg/mL] | MIC (Staphylococcus aureus [4]) [µg/mL] | IC50 (Thymidylate kinase) [nM] | MIC (Staphylococcus aureus [5]) [µg/mL] | MIC (Streptococcus pneumoniae) [µg/mL] | logD [6] | NOAEL [7] [mg/kg/day] | Activity (Staphylococcus aureus [8]) [mg/kg] | MIC (Enterococcus faecalis) [µg/mL] | MIC (Enterococcus faecium) [µg/mL] | MIC [9] [µg/mL] | MIC (Streptococcus pyogenes) [µg/mL]
1 | Cc1ccc(Oc2cccc(CN3CCC[C@H](n4cc(C)c(=O)[nH]c4=O)C3)c2)cc1Cl | 1900 | 1000 | – | – | – | – | – | – | – | – | – | – | – | – | –
2 | Cc1cn([C@H]2CCCN([C@H](C)c3ccc(C(=O)O)c(Oc4cccc(Cl)c4)c3)C2)c(=O)[nH]c1=O | 2.5 | 0.3 | > 64 | > 64 | 8 (≈ 16.5 µM) | 150000 | 4 (≈ 8.27 µM) | 0.1 (≈ 0.207 µM) | -0.26 | – | – | – | – | – | –
3 | Cc1cn([C@H]2CCCN([C@@H](C)c3ccc(C(=O)O)c(Oc4cccc(Cl)c4)c3)C2)c(=O)[nH]c1=O | 29.3 | 1 | – | – | 8 (≈ 16.5 µM) | – | 8 (≈ 16.5 µM) | 0.25 (≈ 0.517 µM) | -0.3 | – | – | – | – | – | –
4 | CC[C@@H](c1ccc(C(=O)O)c(Oc2cccc(Cl)c2)c1)N1CCC[C@H](n2cc(C)c(=O)[nH]c2=O)C1 | 18.3 | 3 | – | – | 4 (≈ 8.03 µM) | – | 2 (≈ 4.02 µM) | 0.25 (≈ 0.502 µM) | 0.2 | – | – | – | – | – | –
5 | CCC[C@H](c1ccc(C(=O)O)c(Oc2cccc(Cl)c2)c1)N1CCC[C@H](n2cc(C)c(=O)[nH]c2=O)C1 | 8.3 | 0.3 | > 64 | > 64 | 1 (≈ 1.95 µM) | 150000 | 1 (≈ 1.95 µM) | 0.05 (≈ 0.0977 µM) | – | – | – | – | – | – | –
6 | CCC[C@@H](c1ccc(C(=O)O)c(Oc2cccc(Cl)c2)c1)N1CCC[C@H](n2cc(C)c(=O)[nH]c2=O)C1 | 18 | 0.6 | – | – | 4 (≈ 7.81 µM) | – | 4 (≈ 7.81 µM) | 0.1 (≈ 0.195 µM) | – | – | – | – | – | – | –
7 | Cc1cn([C@H]2CCCN([C@H](CC(C)C)c3ccc(C(=O)O)c(Oc4cccc(Cl)c4)c3)C2)c(=O)[nH]c1=O | – | < 0.2 | – | – | 1 (≈ 1.9 µM) | – | 1 (≈ 1.9 µM) | 0.03 (≈ 0.057 µM) | 0.9 | – | – | – | – | – | –
8 | Cc1cn([C@H]2CCCN([C@@H](CC(C)C)c3ccc(C(=O)O)c(Oc4cccc(Cl)c4)c3)C2)c(=O)[nH]c1=O | 13.5 | 0.6 | – | – | 2 (≈ 3.8 µM) | – | 2 (≈ 3.8 µM) | 0.05 (≈ 0.0951 µM) | 0.9 | – | – | – | – | – | –
9 | Cc1cn([C@H]2CCCN([C@H](CC(C)(C)C)c3ccc(C(=O)O)c(Oc4cccc(Br)c4)c3)C2)c(=O)[nH]c1=O | 0.8 | 0.2 | > 64 | > 64 | 0.25 (≈ 0.428 µM) | 62000 | 0.25 (≈ 0.428 µM) | 0.02 (≈ 0.0342 µM) | 1.1 | 800 | 150 | 1 (≈ 1.71 µM) | 0.25 (≈ 0.428 µM) | 2 (≈ 3.42 µM) | 0.08 (≈ 0.137 µM)
10 | Cc1cn([C@H]2CCCN([C@@H](CC(C)(C)C)c3ccc(C(=O)O)c(Oc4cccc(Br)c4)c3)C2)c(=O)[nH]c1=O | 2.8 | 0.6 | – | – | 1 (≈ 1.71 µM) | – | 2 (≈ 3.42 µM) | 0.03 (≈ 0.0513 µM) | 1.2 | – | – | – | – | – | –
11 | CCC(C)(C)C[C@H](c1ccc(C(=O)O)c(Oc2cccc(Cl)c2)c1)N1CCC[C@H](n2cc(C)c(=O)[nH]c2=O)C1 | 1 | 0.3 | > 64 | > 64 | 0.1 (≈ 0.18 µM) | 43400 | 0.25 (≈ 0.451 µM) | 0.05 (≈ 0.0902 µM) | 1.4 | – | – | – | – | – | –
12 | CCC(CC)C[C@H](c1ccc(C(=O)O)c(Oc2cccc(Cl)c2)c1)N1CCC[C@H](n2cc(C)c(=O)[nH]c2=O)C1 | < 3 | 0.1 | – | – | 0.1 (≈ 0.18 µM) | – | 0.25 (≈ 0.451 µM) | 0.02 (≈ 0.0361 µM) | 1.7 | – | – | – | – | – | –
13 | CCCCC[C@H](c1ccc(C(=O)O)c(Oc2cccc(Br)c2)c1)N1CCC[C@H](n2cc(C)c(=O)[nH]c2=O)C1 | 0.5 | < 0.1 | > 64 | > 64 | 0.1 (≈ 0.171 µM) | 32000 | 0.25 (≈ 0.428 µM) | 0.01 (≈ 0.0171 µM) | 1.1 | – | – | 0.06 (≈ 0.103 µM) | 0.25 (≈ 0.428 µM) | 0.5 (≈ 0.855 µM) | 0.04 (≈ 0.0684 µM)
14 | CCC(C)(CC)C[C@H](c1ccc(C(=O)O)c(Oc2cccc(Br)c2)c1)N1CCC[C@H](n2cc(C)c(=O)[nH]c2=O)C1 | 1.3 | 0.3 | – | – | 0.03 (≈ 0.049 µM) | – | 0.1 (≈ 0.163 µM) | 0.03 (≈ 0.049 µM) | 2 | – | – | – | – | – | –
15 | CCCC(C)(C)C[C@H](c1ccc(C(=O)O)c(Oc2cccc(Cl)c2)c1)N1CCC[C@H](n2cc(C)c(=O)[nH]c2=O)C1 | 0.7 | 0.3 | – | – | 0.06 (≈ 0.106 µM) | – | 0.25 (≈ 0.44 µM) | 0.06 (≈ 0.106 µM) | 2 | – | – | – | – | – | –
16 | Cc1cn([C@H]2CCCN([C@H](CC3CCCCC3)c3ccc(C(=O)O)c(Oc4cccc(Cl)c4)c3)C2)c(=O)[nH]c1=O | 0.7 | < 0.1 | – | – | 0.1 (≈ 0.177 µM) | – | 0.25 (≈ 0.442 µM) | 0.01 (≈ 0.0177 µM) | – | – | – | – | – | – | –
17 | Cc1cn([C@H]2CCCN([C@H](CC3CCOCC3)c3ccc(C(=O)O)c(Oc4cccc(Cl)c4)c3)C2)c(=O)[nH]c1=O | 1.6 | < 0.1 | – | – | 8 (≈ 14.1 µM) | – | 16 (≈ 28.2 µM) | 0.1 (≈ 0.176 µM) | -0.25 | – | – | – | – | – | –
18 | Cc1cn([C@H]2CCCN([C@H](CC34CC5CC(CC(C5)C3)C4)c3ccc(C(=O)O)c(Oc4cccc(Br)c4)c3)C2)c(=O)[nH]c1=O | 1.1 | 0.1 | – | – | 0.1 (≈ 0.151 µM) | – | 0.25 (≈ 0.377 µM) | 0.03 (≈ 0.0453 µM) | 2.5 | – | – | – | – | – | –
19 | Cc1cccc(Oc2cccc(CN3CCC[C@H](n4cc(C)c(=O)[nH]c4=O)C3)c2)c1 | 2700 | 300 | – | – | – | – | – | – | – | – | – | – | – | – | –
